Assay results from different studies.
Each line is one published result; the experiments were not run side by side.
Target: Interleukin-1 receptor-associated kinase 1 (IRAK1, Homo sapiens, UniProt P51617)

Compound | assay | setting | endpoint | result
Cc1cc(C)c(-n2ccn3nc(-c4cccnc4)cc23)cc1NC(=O)c1cc(C#N)cc(S(F)(F)(F)(F)F)c1 | cell-free assay, competition with immobilised ligand | 0.1 µM | remaining binding | 87.3%
CCCOc1ccc(OC)c(F)c1C(=O)c1ccc(C(=O)N[C@@H]2CNC[C@H]2NC(=O)c2ccc3[nH]ncc3c2)cc1 | enzyme activity, inhibitor | 10 µM | remaining activity | 49%
CCOC(=O)c1cc2cc(-c3cc(C(=O)NCc4ccc(C(=O)O)cc4)nn3C)ccc2[nH]1 | cell-free assay, competition with immobilised ligand | 0.1 µM | remaining binding | 85%
COc1cc(Nc2cnc(C#N)c(O[C@H](C)CN(C)C)n2)ncc1-c1cnn(C)c1 | enzyme activity, inhibitor, radiometric | 10 µM | remaining activity | 9%
COc1cc(-c2cc(-c3ccc(N4CCNCC4)cc3)cnc2C)cc(OC)c1OC | enzyme activity, inhibitor | 0.1 µM | inhibition | 2%
FC(F)(F)Oc1cccc(-c2cnc3ccc(-c4ccncc4)nn23)c1 | enzyme activity, inhibitor, radiometric | 5 µM | activity vs control | 24%
Oc1cccc(-c2nc(N3CCOCC3)c3oc4ncccc4c3n2)c1 | cell-free assay | 0.5 µM | remaining signal | 84.2%
O=C(Nc1cnn(-c2csc(C(=O)NC3COC3)c2)c1)Nc1c(F)cccc1Cl | enzyme activity, inhibitor | 5 µM | remaining activity | 107%
CCCCNc1ncc2c(-c3ccc(F)cc3)nn(C[C@H]3CC[C@H](N)CC3)c2n1 | target engagement in cells, inhibitor, chemoproteomics | 20 mM | inhibition | 51.5%
Cc1cnc(NC2CCOCC2)nc1-n1cnc(C(=O)NC(CN)c2cc(F)cc(Cl)c2)c1 (stereo not drawn) | enzyme activity, inhibitor, radiometric | 1 µM | remaining activity | 101%
COc1ccc(COc2ccc(Cc3cnc(N)nc3N)cc2OC)cc1 | cell-free assay | 0.5 µM | remaining signal | 123%
CCN(CC)CCNC(=O)c1c(C)[nH]c(/C=C2\C(=O)Nc3ccc(F)cc32)c1C | enzyme activity, inhibitor | 0.3 µM | inhibition | 31%
CC(C)(C)c1nc2c(s1)c1nc(N)ncc1c1ccc(NS(=O)(=O)c3c(F)cccc3F)c(F)c12 | enzyme activity, inhibitor, radiometric | 1 µM | remaining activity | 90%
c1ccc(N2CCN(Cc3nc4ccccc4[nH]3)CC2)nc1 | binding, competition with immobilised ligand | 1 µM | remaining binding | 100%
CNC(=O)c1cc(Oc2ccc(NC(=O)Nc3ccc(Cl)c(C(F)(F)F)c3)cc2)ccn1 | enzyme activity, inhibitor | 0.3 µM | inhibition | -4%
Cc1nc(N2CC[C@@H](O)C2)ncc1-c1cc(C(F)(F)F)cc2[nH]ncc12 | binding, competition with immobilised ligand | 1 µM | remaining binding | 100%
Cc1ccc(Nc2nccc(N(C)c3ccc4c(C)n(C)nc4c3)n2)cc1S(N)(=O)=O | enzyme activity, inhibitor | 0.3 µM | inhibition | -6%
CC/C(=N\NC(=O)NCc1cccc(O)c1)c1ccc(O)c(C)c1O | enzyme activity, inhibitor | 0.1 µM | inhibition | -0.6%
NS(=O)(=O)c1cc(NC(=O)C2(c3ccccc3Cl)CC2)ccc1Oc1cccc(Cl)c1 | cell-free assay, competition with immobilised ligand | 1 µM | remaining binding | 79%
CCCS(=O)(=O)Nc1ccc(F)c(C(=O)c2c[nH]c3ncc(-c4ccc(Cl)cc4)cc23)c1F | enzyme activity, inhibitor | 1 µM | inhibition | < 10%
COc1cc(/C=C/C(=O)CC(=O)/C=C/c2ccc(O)c(OC)c2)ccc1O | enzyme activity, inhibitor | 1 µM | activity vs control | 97%
CCCOc1ccc([C@@H]2[C@@H](C(=O)O)[C@H](c3ccc4c(c3)OCO4)CN2CC(=O)Nc2c(CC)cccc2CC)cc1 | cell-free assay, competition with immobilised ligand | 1 µM | remaining binding | 96%
CN1CC(Oc2cnc(C#N)cc2-c2ccn3nc(NC(=O)C4CC4)cc3c2)C1 | enzyme activity, inhibitor | 1 µM | inhibition | 38%
Cc1ccc(C(=O)NCc2ccsc2)cc1C#Cc1cn(C(C)C)c2ncnc(N)c12 | enzyme activity, inhibitor | 1 µM | activity vs control | 86%
COc1cc2nccc(Oc3ccc(NC(=O)c4c5n(n(-c6ccc(F)cc6)c4=O)CCCC5)cc3)c2cc1OC | enzyme activity, inhibitor | 0.1 µM | inhibition | -7%
O=C(NC[C@@H]1[C@H]2CN(C(=O)OCc3cc(C(F)(F)F)cc(C(F)(F)F)c3)C[C@@H]12)c1ccc2[nH]nnc2c1 | cell-free assay, competition with immobilised ligand | 1 µM | remaining binding | 98%
CN(C)C1CCN(CC#Cc2nn(C3CCCC3)c3nc(NCc4ccccc4)ncc23)C1 (stereo not drawn) | enzyme activity, inhibitor, FRET | 10 µM | inhibition | 37%
O=C(Nc1ccc(Oc2ccc(F)cc2)cc1)N1CCc2ncccc2[C@H]1c1ccc(F)cc1 | cell-free assay, competition with immobilised ligand | 1 µM | remaining binding | 88%
Cc1ccc(NC(=O)c2ccc(C)c(C(F)(F)F)c2)cc1C#Cc1nn(C2CCC(O)CC2)c2ncnc(N)c12 (stereo not drawn) | cell-free assay | 10 µM | remaining signal | 30%
COc1cc(Cl)c(C(=O)N[C@@H](CN[C@H]2CC[C@@H](N)CC2)Cc2ccc(C#N)cc2)cc1-c1ccc(CN[C@H](C)c2ccc(C)cc2)o1 | enzyme activity, inhibitor | 1 µM | remaining activity | 97%
